Measured values from different studies.
Lines come from different studies, so protocols differ.
Target: Casein kinase II subunit alpha' (CSNK2A2, Homo sapiens, UniProt P19784)

Structure (SMILES) | test | setting | remaining binding
Cc1cnc(Nc2ccc(C(=O)N3CCC(N4CCCC4)CC3)cc2)nc1-c1cc2ccccc2s1 | binding, competition with immobilised ligand | 1 µM | 0%
c1cncc(-c2cccc(Nc3nccc(NC4CCCCC4)n3)c2)c1 | binding, competition with immobilised ligand | 10 µM | 65%
COc1cc(-c2cn(C3CCc4ccccc4N(CC(F)(F)F)C3=O)nn2)ccc1-n1ccc(C)n1 (stereo not shown) | cell-free assay, competition with immobilised ligand | 1 µM | 84%
C[C@@H]1CCN(c2nccc(-c3cnn4ncccc34)n2)C1 | binding | 1 µM | 60%
Nc1ncc2c(n1)-c1c([nH]c3ccc(C#CC4CC4)cc13)CCCC2 | binding, competition with immobilised ligand | 1 µM | 82%
CN(C)c1nccc(-c2cnc3ncccn23)n1 | binding | 1 µM | 24%
Cc1c(NC(=O)c2cc(C(N)=O)nc3cc(F)ccc23)c(C(F)(F)F)nn1Cc1ccc(C#N)cc1 | cell-free assay, competition with immobilised ligand | 1 µM | 100%
O=C(c1ccc(Nc2ncc(Cl)c(-c3ccc(Cl)s3)n2)cc1)N1CCC(N2CCCC2)CC1 | binding, competition with immobilised ligand | 1 µM | 0.15%
CO[C@@H](C)c1c(Nc2ccc([C@@H](N(C)C(=O)C3CCS(=O)(=O)CC3)C(F)(F)F)cc2)cnc2cc(Cl)nn12 | cell-free assay, competition with immobilised ligand | 1 µM | 100%
O=C(NCC1CCOCC1)c1n[nH]cc1NC(=O)c1c(F)cccc1F | binding, competition with immobilised ligand | 1 µM | 76%
COc1ccnn2ncc(-c3ccnc(N(C)C)n3)c12 | binding | 1 µM | 61%
O=C(NS(=O)(=O)c1ccc(NCC2CCOCC2)c([N+](=O)[O-])c1)c1ccc(N2CCN(Cc3ccc(C(F)(F)F)cc3-c3ccc(Cl)cc3)CC2)cc1Oc1cnc2[nH]ccc2c1 | cell-free assay, competition with immobilised ligand | 1 µM | 100%
F[C@@H]1CCN(c2nccc(-c3cnn4ncccc34)n2)C1 | binding | 1 µM | 100%
Cc1cc(C)c(-n2ccn3nc(-c4cccnc4)cc23)cc1NC(=O)c1cc(C#N)cc(S(F)(F)(F)(F)F)c1 | cell-free assay, competition with immobilised ligand | 0.1 µM | 82.4%
CN(C)c1nccc(-c2cnn3ncccc23)n1 | binding | 1 µM | 39%
COc1cnc(Nc2cccc(S(N)(=O)=O)c2)nc1N1CCN(c2ccccc2)C(=O)C1 | binding, competition with immobilised ligand | 1 µM | 86%
CN(CCCC(F)(F)F)c1nccc(-c2cnn3ncccc23)n1 | binding | 1 µM | 92%
C[C@H](c1ccc(F)cc1)N(Cc1cccc(C(=O)O)c1)C(=O)c1cnc2ccccc2c1 | cell-free assay, competition with immobilised ligand | 1 µM | 86%
C[C@@H](c1ccc(-n2cnc3c(N)ncnc32)cc1)N1CCc2nn(C)c(Cc3ccccc3)c2C1=O | binding, competition with immobilised ligand | 0.1 µM | 86%
COc1ncc2cc3ccccc3nc2c1C#N | cell-free assay, competition with immobilised ligand | 5 µM | 97%
O=C(NCCCN1CCOCC1)c1ccc(Nc2nccc(-c3cc4ccccc4s3)n2)cc1 | binding, competition with immobilised ligand | 1 µM | 19%
N[C@@H]1CCN(c2nccc(-c3cnn4ncccc34)n2)C1 | binding | 1 µM | 100%
